Measurements: ChEMBL document CHEMBL3853290, “Sesquiterpenoids Isolated from Two Species of the Asteriscus Alliance” (J Nat Prod, 2016)

What was measured:
Format in all cases: functional, cell-based
[1] = (§1) Cytotoxicity against human MOLT3 cells assessed as cell growth inhibition after 72 hrs by MTT assay; conditions: MOLT-3, 72 h
Procedure, shortened: (§2)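 Cells from DSMZ, grown in RPMI 1640 with 2 mM L-glutamine and 10% heat-inactivated FBS. 1 × 10^4 exponentially growing cells per well exposed to a range of compound concentrations. MTT (0.5 mg/mL) added, 4 h at 37 °C, then 10% SDS in 0.05 M HCl overnight at room temperature in the dark. Absorbance read at 570 nm. IC50 from nonlinear regression, means ± SE of ≥3 independent experiments in triplicate. Etoposide as positive control.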

[2] = Cytotoxicity against human HL60 cells assessed as cell growth inhibition after 72 hrs by MTT assay; conditions: HL-60, 72 h; procedure, shortened: as §2
MOLT-3 = assay: as §1; procedure, shortened: as §2

SMILES	IC50 [1] [µM]	IC50 [2] [µM]	growth inhibition (GI) (MOLT-3)
C[C@@H]1C(=O)/C=C\C(C)(C)[C@@H]2C=C(CC[C@@H]1O)C(=O)O2	> 10	> 10	–
CC1(C)C[C@@H]2C(=O)[C@](C)(O)/C=C\C[C@@H]3C(=O)O[C@H]1[C@@H]32	> 10	> 10	–
C/C1=C/CC[C@]23O[C@H]2[C@H](OC3=O)C(C)(C)/C=C/C1=O	> 10	> 10	–
CCO[C@H]1CCC2=C[C@H](OC2=O)C(C)(C)/C=C\C(=O)[C@H]1C	> 10	> 10	–
CC1(C)/C=C\C(=O)[C@@]2(C)O[C@H]2CCC2=C[C@@H]1OC2=O	4.1	5.4	Dose-dependent effect
COc1cc([C@@H]2c3cc4c(cc3[C@@H](O[C@@H]3O[C@@H]5CO[C@@H](C)O[C@H]5[C@H](O)[C@H]3O)[C@H]3COC(=O)[C@H]23)OCO4)cc(OC)c1O [ETOPOSIDE]	0.7	0.5	–
